Common to all, as to format: functional
Test [1] deals with Staphylococcus aureus. As to the kind of experiment: Antimicrobial activity against Staphylococcus aureus 2079 at 35 degC after 18 to 24 hrs by NCCLS method based antimicrobial assay. As to conditions: for MBC: read-out: MBC99.9.
The subject of test [2] is Staphylococcus aureus. Briefly: Antimicrobial activity against Staphylococcus aureus 2079 at 128 ug/disc at 35 degC after 24 hrs by agar-well diffusion assay. Conditions: for zone of inhibition at 128 µg/disc: Staphylococcus aureus, 2079, 24 h, read-out: DIZ. The gist of the method: (§1)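 Agar-well diffusion: 24 h bacterial cultures adjusted to 0.5 McFarland (1.5 × 10⁸ CFU/mL) and mixed into molten Mueller-Hinton agar before pouring. 6 mm wells punched and each filled with 50 µL of compound stock or control. Plates incubated 35 °C for 24 h. Zone of growth inhibition diameter measured with vernier caliper.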
For orientation: Agar diffusion results depend on both activity and mobility in agar.

Test [3] concerns Pseudomonas aeruginosa. As to the kind of experiment: Antimicrobial activity against Pseudomonas aeruginosa 2036 at 128 ug/disc at 35 degC after 24 hrs by agar-well diffusion assay. As to conditions: for zone of inhibition at 128 µg/disc: Pseudomonas aeruginosa, 2036, 24 h, read-out: DIZ. In outline:
as §1

Test [4] concerns Aspergillus niger. Briefly: Antimicrobial activity against Aspergillus niger 545 at 128 ug/disc at 37 degC after 24 to 72 hrs by agar-well diffusion assay. As to conditions: in the assay text read “disc diffusion assay” for “agar-well diffusion assay”. The gist of the method: (§2)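 Potato dextrose agar base plates overlaid with seeded agar cooled to 40 °C and inoculated with spores from 10-day cultures, final 1 × 10⁶ spores/mL. Compounds dissolved in DMSO at 128 µg/mL and applied on 6 mm filter-paper discs placed on chilled seeded medium. Nystatin positive control, DMSO negative control. Incubation 24–72 h at 37 °C. Inhibition zone diameter read by vernier caliper.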

Test [5] deals with Bacillus subtilis. As to the kind of experiment: Antimicrobial activity against Bacillus subtilis 2250 at 35 degC after 18 to 24 hrs by NCCLS method based antimicrobial assay. Conditions: for MBC: read-out: MBC99.9.
For test [6], the system named is Aspergillus niger. As to the kind of experiment: Antimicrobial activity against Aspergillus niger 545 at 35 degC after 48 hrs by CLSI method based antimicrobial assay. The gist of the method:
(§3)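 Broth microdilution following CLSI guidelines over 256 to 1 µg/mL. MIC90 is the lowest concentration completely inhibiting growth. For MFC, 0.1 mL from each tube spread on agar and CFU counted after 48 h at 35 °C; MFC is lowest concentration killing 99.9% of inoculum. MFC/MIC ratio calculated: […], ≤4 as fungicidal.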

The test system of test [7] is Candida albicans. Briefly: Antimicrobial activity against Candida albicans 3471 at 35 degC after 48 hrs by CLSI method based antimicrobial assay. As to conditions: for MFC: read-out: MFC99.9. In outline:
as §3

Test [8] has as its system Candida albicans. As to the kind of experiment: Ratio of MFC99.9 to MIC90 for Candida albicans 3471 at 35 degC after 48 hrs by CLSI method based antimicrobial assay. In outline: as §3
Test [9] deals with Candida albicans. As to the kind of experiment: Antimicrobial activity against Candida albicans 3471 at 128 ug/disc at 37 degC after 24 to 72 hrs by agar-well diffusion assay. As to conditions: for zone of inhibition at 128 µg/disc: read-out: DIZ. The gist of the method:
as §2

The test system of test [10] is Pseudomonas aeruginosa. Briefly: Antimicrobial activity against Pseudomonas aeruginosa 2036 at 35 degC after 18 to 24 hrs by NCCLS method based antimicrobial assay. As to conditions: for MBC: read-out: MBC99.9.
In test [11] the test system is Bacillus subtilis. Briefly: Antimicrobial activity against Bacillus subtilis 2250 at 128 ug/disc at 35 degC after 24 hrs by agar-well diffusion assay. Conditions: for zone of inhibition at 128 µg/disc: Bacillus subtilis, 2250, 24 h, read-out: DIZ. The gist of the method: as §1
Test [12] deals with Escherichia coli. As to the kind of experiment: Antimicrobial activity against Escherichia coli 2109 at 35 degC after 18 to 24 hrs by NCCLS method based antimicrobial assay. Conditions: for MBC: read-out: MBC99.9.
For test [13], the system named is Escherichia coli. Briefly: Antimicrobial activity against Escherichia coli 2109 at 128 ug/disc at 35 degC after 24 hrs by agar-well diffusion assay. Conditions: for zone of inhibition at 128 µg/disc: Escherichia coli, 2109, 24 h, read-out: DIZ. In outline:
as §1

Converted amounts (≈) assume the structure as drawn. The source made the active and inactive calls. The rule behind the calls is not given here.

These results are taken from ChEMBL document CHEMBL2021913, “Synthesis and biological evaluation of some novel thiazole substituted benzotriazole derivatives” (2012).

As a reminder, the MIC is the lowest concentration found to suppress growth. Regarding `O=[N+]([O-])c1ccc(/C(Cn2nnc3ccccc32)=N\Nc2nc(-c3ccc(Br)cc3)cs2)cc1`, the MIC worked out at 64 µg/mL (≈ 120 µM) in the test on Staphylococcus aureus [1]; 128 µg/mL (≈ 240 µM) in the test with Bacillus subtilis [5]; 32 µg/mL (≈ 59.9 µM) in the test on Candida albicans [7] (Candida albicans, 3471, 48 h). Further, the MBC in the test on Staphylococcus aureus [1] turned out to be 128 µg/mL (≈ 240 µM); in the test on Bacillus subtilis [5], 256 µg/mL (≈ 479 µM). The zone of inhibition at 128 µg/disc turned out to be 22.6 mm in the test with Staphylococcus aureus [2], 17.3 mm in the test with Candida albicans [9] and 15.3 mm with Bacillus subtilis [11]. Besides, the “diameter of the inhibition zone (DIZ)” value with Pseudomonas aeruginosa [3] and in the test with Aspergillus niger [4] was “inactive” each time. For the same compound, the MFC99.9 result in the test on Aspergillus niger [6] was “inactive”. Further, the MIC entry with Aspergillus niger [6], in the test on Pseudomonas aeruginosa [10] and in the test on Escherichia coli [12] was “inactive” in each case. Besides, the MFC in the test with Candida albicans [7] (Candida albicans, 3471, 48 h) stood at 64 µg/mL (≈ 120 µM). Also, the Ratio with Candida albicans [8] was determined as 2. Moreover, the MBC99.9 result with Pseudomonas aeruginosa [10] and in the test with Escherichia coli [12] was “inactive” in each case.

As to `O=[N+]([O-])c1ccc(-c2csc(N/N=C(/Cn3nnc4ccccc43)c3ccc(Br)cc3)n2)cc1`, the MBC99.9 entry with Staphylococcus aureus [1], in the test on Bacillus subtilis [5] and in the test on Escherichia coli [12] was “inactive” each time. Besides, the MIC entry in the test on Staphylococcus aureus [1], in the test with Bacillus subtilis [5], in the test with Aspergillus niger [6], in the test with Candida albicans [7] and in the test with Escherichia coli [12] was “inactive” in each case. Further, the “diameter of the inhibition zone (DIZ)” value in the test on Staphylococcus aureus [2], with Aspergillus niger [4], in the test on Candida albicans [9], with Escherichia coli [13] and in the test on Bacillus subtilis [11] was “inactive” in each case. Also, in the test on Pseudomonas aeruginosa [3], the zone of inhibition at 128 µg/disc came out at 13.2 mm. The MFC99.9 result in the test on Aspergillus niger [6] and with Candida albicans [7] was “inactive” throughout. The same compound came in with an MIC in the test on Pseudomonas aeruginosa [10] of 128 µg/mL (≈ 240 µM). In addition, the MBC in the test on Pseudomonas aeruginosa [10] was determined as 256 µg/mL (≈ 479 µM).

For `O=[N+]([O-])c1ccc(/C(Cn2nnc3ccccc32)=N\Nc2nc(-c3ccc([N+](=O)[O-])cc3)cs2)cc1`, the MBC99.9 result in the test on Staphylococcus aureus [1], in the test on Bacillus subtilis [5] and in the test on Pseudomonas aeruginosa [10] was “inactive” in each case. Besides, the MIC result in the test on Staphylococcus aureus [1], in the test on Bacillus subtilis [5], with Aspergillus niger [6] and in the test with Pseudomonas aeruginosa [10] was “inactive” in each case. Further, the “diameter of the inhibition zone (DIZ)” value with Staphylococcus aureus [2], in the test with Pseudomonas aeruginosa [3], with Aspergillus niger [4] and with Bacillus subtilis [11] was “inactive” throughout. The MFC99.9 result with Aspergillus niger [6] was “inactive”. For the same compound, the MIC in the test with Candida albicans [7] (Candida albicans, 3471, 48 h) is 64 µg/mL (≈ 128 µM); against Escherichia coli [12], 128 µg/mL (≈ 256 µM). Moreover, in the test on Candida albicans [7] (Candida albicans, 3471, 48 h), the MFC is 128 µg/mL (≈ 256 µM). In addition, the Ratio in the test on Candida albicans [8] is recorded as 2. For the same compound, the zone of inhibition at 128 µg/disc in the test on Candida albicans [9] worked out at 14.3 mm; with Escherichia coli [13], 17.5 mm. Also, in the test on Escherichia coli [12], the MBC worked out at 256 µg/mL (≈ 511 µM).

As for `FC(F)(F)c1cc(-c2csc(N/N=C(/Cn3nnc4ccccc43)c3ccc(Br)cc3)n2)cc(C(F)(F)F)c1`, the MIC against Staphylococcus aureus [1] and in the test on Bacillus subtilis [5] was 64 µg/mL (≈ 102 µM) in each case. For the same compound, the MBC was determined as 64 µg/mL (≈ 102 µM) in the test with Staphylococcus aureus [1] and 128 µg/mL (≈ 205 µM) in the test with Bacillus subtilis [5]. Besides, the zone of inhibition at 128 µg/disc in the test with Staphylococcus aureus [2] was 22.1 mm; with Bacillus subtilis [11] it was 20.3 mm. Also, the “diameter of the inhibition zone (DIZ)” value in the test with Pseudomonas aeruginosa [3], in the test on Aspergillus niger [4], in the test on Candida albicans [9] and in the test on Escherichia coli [13] was “inactive” in each case. Also, the MFC99.9 result in the test with Aspergillus niger [6] and in the test with Candida albicans [7] was “inactive” each time. Also, the MIC entry with Aspergillus niger [6], with Candida albicans [7], with Pseudomonas aeruginosa [10] and in the test with Escherichia coli [12] was “inactive” throughout. Besides, the MBC99.9 result in the test on Pseudomonas aeruginosa [10] and in the test with Escherichia coli [12] was “inactive” throughout.

With `O=[N+]([O-])c1ccc(/C(Cn2nnc3ccccc32)=N\Nc2nc(-c3ccc(Cl)cc3)cs2)cc1`, the MBC99.9 entry in the test with Staphylococcus aureus [1] and in the test with Bacillus subtilis [5] was “inactive” throughout. Further, the MIC entry in the test with Staphylococcus aureus [1], with Bacillus subtilis [5], with Aspergillus niger [6] and in the test with Candida albicans [7] was “inactive” throughout. In addition, the “diameter of the inhibition zone (DIZ)” value in the test with Staphylococcus aureus [2], in the test with Aspergillus niger [4], in the test on Candida albicans [9] and in the test on Bacillus subtilis [11] was “inactive” in each case. Further, the zone of inhibition at 128 µg/disc in the test on Pseudomonas aeruginosa [3] was determined as 16.7 mm; in the test with Escherichia coli [13], 18.7 mm. Also, the MFC99.9 result with Aspergillus niger [6] and in the test with Candida albicans [7] was “inactive” throughout. For the same compound, the MIC against Pseudomonas aeruginosa [10] and against Escherichia coli [12] was 64 µg/mL (≈ 131 µM) each time. Also, the MBC in the test with Pseudomonas aeruginosa [10] and in the test with Escherichia coli [12] was 128 µg/mL (≈ 261 µM) each time.

For the compound `O=C(N[C@H](CO)[C@H](O)c1ccc([N+](=O)[O-])cc1)C(Cl)Cl` [CHLORAMPHENICOL], the MBC in the test on Staphylococcus aureus [1], with Bacillus subtilis [5], in the test on Pseudomonas aeruginosa [10] and in the test with Escherichia coli [12] was 32 µg/mL (≈ 99 µM) each time. Besides, the zone of inhibition at 128 µg/disc in the test with Staphylococcus aureus [2] is 31.4 mm; with Pseudomonas aeruginosa [3], 23.9 mm; in the test on Escherichia coli [13], 27.6 mm; in the test with Bacillus subtilis [11], 29.2 mm.

With `O=[N+]([O-])c1ccc(-c2csc(N/N=C(/Cn3nnc4ccccc43)c3cc(C(F)(F)F)cc(C(F)(F)F)c3)n2)cc1`, the MBC99.9 entry in the test on Staphylococcus aureus [1], in the test with Bacillus subtilis [5] and in the test on Pseudomonas aeruginosa [10] was “inactive” throughout. The MIC entry in the test on Staphylococcus aureus [1], in the test with Bacillus subtilis [5], in the test with Aspergillus niger [6], in the test with Candida albicans [7] and with Pseudomonas aeruginosa [10] was “inactive” each time. For the same compound, the “diameter of the inhibition zone (DIZ)” value in the test on Staphylococcus aureus [2], with Pseudomonas aeruginosa [3], in the test on Aspergillus niger [4], in the test on Candida albicans [9] and in the test with Bacillus subtilis [11] was “inactive” throughout. Further, the MFC99.9 entry in the test with Aspergillus niger [6] and in the test with Candida albicans [7] was “inactive” each time. The zone of inhibition at 128 µg/disc with Escherichia coli [13] worked out at 13.1 mm. For the same compound, the MIC in the test on Escherichia coli [12] was 128 µg/mL (≈ 216 µM). In addition, in the test with Escherichia coli [12], the MBC was 256 µg/mL (≈ 433 µM).

Take `FC(F)(F)c1cc(/C(Cn2nnc3ccccc32)=N\Nc2nc(-c3ccc(Br)cc3)cs2)cc(C(F)(F)F)c1`: the MBC99.9 entry in the test on Staphylococcus aureus [1], with Bacillus subtilis [5] and in the test on Escherichia coli [12] was “inactive” each time. Besides, the MIC entry in the test on Staphylococcus aureus [1], with Bacillus subtilis [5], in the test with Aspergillus niger [6], in the test on Candida albicans [7] and in the test on Escherichia coli [12] was “inactive” each time. For the same compound, the “diameter of the inhibition zone (DIZ)” value in the test on Staphylococcus aureus [2], in the test with Aspergillus niger [4], with Candida albicans [9] and in the test with Bacillus subtilis [11] was “inactive” in each case. In addition, the zone of inhibition at 128 µg/disc in the test with Pseudomonas aeruginosa [3] came to 15.6 mm. The MFC99.9 entry in the test with Aspergillus niger [6] and with Candida albicans [7] was “inactive” throughout. In the test with Pseudomonas aeruginosa [10], this compound had a minimal inhibitory concentration (MIC) of 64 µg/mL (≈ 102 µM). Also, the MBC in the test with Pseudomonas aeruginosa [10] was determined as 128 µg/mL (≈ 205 µM).
